Experimental data reported in ChEMBL document CHEMBL4261587 (Eur J Med Chem, 2018).

Key:
[1] = biological target: Dual specificity tyrosine-phosphorylation-regulated kinase 1B (Homo sapiens, UniProt Q9Y463); assay: Inhibition of recombinant full length human Dyrk1B expressed in Baculovirus expression system using KKISGRLSPIMTEQ as substrate in presence of ATP
[2] = biological target: Dual specificity protein kinase CLK2 (Homo sapiens) (UniProt P49760); assay: Inhibition of recombinant human Clk2 expressed in Baculovirus expression system at 2 uM by Z'-LYTE assay
Dual specificity protein kinase CLK2 (Homo sapiens), sequence (P49760 whole entry, looked up): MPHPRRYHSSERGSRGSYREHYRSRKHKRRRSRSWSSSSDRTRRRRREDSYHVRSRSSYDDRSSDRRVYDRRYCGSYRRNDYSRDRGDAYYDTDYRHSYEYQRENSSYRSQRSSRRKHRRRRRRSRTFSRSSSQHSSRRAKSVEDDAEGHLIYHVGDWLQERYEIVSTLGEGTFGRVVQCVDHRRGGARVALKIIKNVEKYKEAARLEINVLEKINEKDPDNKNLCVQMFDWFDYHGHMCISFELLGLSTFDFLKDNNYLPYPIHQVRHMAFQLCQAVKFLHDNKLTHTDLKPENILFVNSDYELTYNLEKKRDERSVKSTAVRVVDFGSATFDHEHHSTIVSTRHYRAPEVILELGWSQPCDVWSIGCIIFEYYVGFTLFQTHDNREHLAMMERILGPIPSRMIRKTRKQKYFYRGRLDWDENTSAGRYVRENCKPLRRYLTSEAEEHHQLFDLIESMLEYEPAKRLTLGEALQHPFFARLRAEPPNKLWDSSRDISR

[3] = biological target: T1, Dual specificity tyrosine-phosphorylation-regulated kinase 1A (Homo sapiens, UniProt Q13627); assay: Inhibition of recombinant human Dyrk1A expressed in Baculovirus expression system by Z'-LYTE assay
HeLa [4] = assay: Cytotoxicity against human HeLa cells assessed as cell viability at 1 uM by XTT assay; format: functional; conditions: read-out: Activity
[5] = biological target: T2, Serine/threonine-protein kinase haspin (Homo sapiens) (UniProt Q8TF76); assay: Inhibition of recombinant human Haspin expressed in Baculovirus expression system at 2 uM by Adapta assay
T2 sequence (whole entry): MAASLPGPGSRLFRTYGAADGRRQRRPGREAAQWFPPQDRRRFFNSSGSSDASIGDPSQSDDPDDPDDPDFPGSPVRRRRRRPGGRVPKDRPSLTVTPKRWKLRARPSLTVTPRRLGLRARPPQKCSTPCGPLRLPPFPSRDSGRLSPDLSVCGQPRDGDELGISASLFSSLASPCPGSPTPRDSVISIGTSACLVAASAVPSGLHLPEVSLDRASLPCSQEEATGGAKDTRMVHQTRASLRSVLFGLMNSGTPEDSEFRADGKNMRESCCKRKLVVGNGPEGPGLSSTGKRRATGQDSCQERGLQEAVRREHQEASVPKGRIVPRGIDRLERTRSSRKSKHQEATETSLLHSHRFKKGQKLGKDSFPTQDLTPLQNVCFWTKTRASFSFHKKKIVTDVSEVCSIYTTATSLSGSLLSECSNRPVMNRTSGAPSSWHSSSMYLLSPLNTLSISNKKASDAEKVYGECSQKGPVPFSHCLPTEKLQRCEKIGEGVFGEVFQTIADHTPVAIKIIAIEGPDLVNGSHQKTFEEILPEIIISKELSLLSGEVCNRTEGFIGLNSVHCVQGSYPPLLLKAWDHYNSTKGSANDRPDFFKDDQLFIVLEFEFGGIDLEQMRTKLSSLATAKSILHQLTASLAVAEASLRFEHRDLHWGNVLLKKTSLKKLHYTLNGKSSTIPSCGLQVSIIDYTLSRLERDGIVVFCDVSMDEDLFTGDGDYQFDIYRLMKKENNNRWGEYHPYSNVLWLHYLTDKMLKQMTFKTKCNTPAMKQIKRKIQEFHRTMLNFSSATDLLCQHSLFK

[6] = biological target: T1, Dual specificity tyrosine-phosphorylation-regulated kinase 1A; assay: Inhibition of Dyrk1A in human HeLa cells transfected with GFP-SF3b1-NT assessed as decrease in SF3B1 phosphorylation at Thr434 after 18 hrs by Western blot analysis; format: cell-based
Outline: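 HeLa cells were transiently transfected with a GFP-SF3b1 expression vector, then treated with compound. Read-out was phosphorylation of SF3b1 at Thr434, which serves as a marker of endogenous Dyrk1A activity in the cell.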

[7] = biological target: T1, Dual specificity tyrosine-phosphorylation-regulated kinase 1A; assay: Inhibition of recombinant human Dyrk1A expressed in Baculovirus expression system at 2 uM by Z'-LYTE assay
[8] = biological target: Casein kinase I isoform delta (Homo sapiens) (UniProt P48730); assay: Inhibition of recombinant human CK1delta expressed in Baculovirus expression system at 2 uM by Z'-LYTE assay
Casein kinase I isoform delta (Homo sapiens), sequence (P48730 whole entry, looked up, canonical isoform): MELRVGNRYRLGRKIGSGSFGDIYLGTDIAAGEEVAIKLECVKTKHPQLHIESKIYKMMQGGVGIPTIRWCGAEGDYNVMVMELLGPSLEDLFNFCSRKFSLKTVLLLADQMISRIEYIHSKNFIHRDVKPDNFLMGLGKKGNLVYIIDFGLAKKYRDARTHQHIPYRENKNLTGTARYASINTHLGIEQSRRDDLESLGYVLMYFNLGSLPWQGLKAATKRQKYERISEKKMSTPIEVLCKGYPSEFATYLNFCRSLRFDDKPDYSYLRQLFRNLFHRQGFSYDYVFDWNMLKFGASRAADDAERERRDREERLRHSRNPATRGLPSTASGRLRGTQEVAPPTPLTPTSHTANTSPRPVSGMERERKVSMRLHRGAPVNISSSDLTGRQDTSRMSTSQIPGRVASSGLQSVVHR

[9] = biological target: Myosin light chain kinase 2, skeletal/cardiac muscle (Homo sapiens) (UniProt Q9H1R3); assay: Inhibition of recombinant human MLCK2 expressed in Baculovirus expression system at 2 uM by Lantha-screen assay
Myosin light chain kinase 2, skeletal/cardiac muscle (Homo sapiens), sequence (Q9H1R3 whole entry): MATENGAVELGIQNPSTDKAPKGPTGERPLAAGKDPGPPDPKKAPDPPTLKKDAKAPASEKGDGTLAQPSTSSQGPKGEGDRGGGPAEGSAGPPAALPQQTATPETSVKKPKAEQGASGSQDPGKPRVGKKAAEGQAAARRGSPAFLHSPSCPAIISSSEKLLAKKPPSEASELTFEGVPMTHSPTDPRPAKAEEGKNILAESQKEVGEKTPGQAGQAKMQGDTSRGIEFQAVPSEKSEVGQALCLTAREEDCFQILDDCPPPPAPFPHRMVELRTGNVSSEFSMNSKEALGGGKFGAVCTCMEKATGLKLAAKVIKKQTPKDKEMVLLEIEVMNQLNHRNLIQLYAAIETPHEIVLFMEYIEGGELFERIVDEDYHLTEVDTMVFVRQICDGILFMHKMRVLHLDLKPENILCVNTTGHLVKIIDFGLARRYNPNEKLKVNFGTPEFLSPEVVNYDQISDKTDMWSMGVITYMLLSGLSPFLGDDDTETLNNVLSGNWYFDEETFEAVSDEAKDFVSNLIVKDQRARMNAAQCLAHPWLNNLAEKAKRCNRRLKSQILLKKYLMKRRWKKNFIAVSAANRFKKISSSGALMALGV

[10] = biological target: T3, Serine/threonine-protein kinase haspin (Homo sapiens, UniProt Q8TF76); assay: Inhibition of recombinant human Haspin expressed in Baculovirus expression system by Adapta assay
T3 sequence (Q8TF76 whole entry): T2 sequence (whole entry)

[11] = Half life in human liver S9 fraction at 0.3 uM incubated up to 120 mins at 37 degC in presence of NADP+/UDPGA by LC-MS/MS analysis; format: ADME, subcellular
Outline: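 Phase I and phase II metabolic stability was tested in S9 fraction from human liver homogenate. Samples were taken at several time points, and the remaining parent compound was quantified by LC-MS/MS to give a metabolic half-life.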

HeLa [12] = assay: Cytotoxicity against human HeLa cells assessed as cell viability at 3 uM by XTT assay; format: functional; conditions: read-out: Activity
[13] = biological target: Serine/threonine-protein kinase pim-1 (Homo sapiens) (UniProt P11309); assay: Inhibition of recombinant human PIM1 expressed in Baculovirus expression system at 2 uM by Z'-LYTE assay
Serine/threonine-protein kinase pim-1 (Homo sapiens), sequence (P11309 whole entry, looked up): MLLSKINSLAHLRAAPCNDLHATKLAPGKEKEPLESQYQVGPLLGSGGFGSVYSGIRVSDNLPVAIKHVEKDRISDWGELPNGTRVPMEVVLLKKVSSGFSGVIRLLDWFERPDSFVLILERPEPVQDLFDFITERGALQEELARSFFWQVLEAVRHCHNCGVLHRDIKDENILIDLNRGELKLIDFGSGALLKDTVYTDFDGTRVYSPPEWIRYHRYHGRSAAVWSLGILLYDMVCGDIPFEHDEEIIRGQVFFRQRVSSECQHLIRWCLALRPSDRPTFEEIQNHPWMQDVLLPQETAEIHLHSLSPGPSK

[14] = biological target: SRSF protein kinase 1 (Homo sapiens) (UniProt Q96SB4); assay: Inhibition of recombinant human SRPK1 expressed in Baculovirus expression system at 2 uM by Z'-LYTE assay
SRSF protein kinase 1 (Homo sapiens), sequence (Q96SB4 whole entry): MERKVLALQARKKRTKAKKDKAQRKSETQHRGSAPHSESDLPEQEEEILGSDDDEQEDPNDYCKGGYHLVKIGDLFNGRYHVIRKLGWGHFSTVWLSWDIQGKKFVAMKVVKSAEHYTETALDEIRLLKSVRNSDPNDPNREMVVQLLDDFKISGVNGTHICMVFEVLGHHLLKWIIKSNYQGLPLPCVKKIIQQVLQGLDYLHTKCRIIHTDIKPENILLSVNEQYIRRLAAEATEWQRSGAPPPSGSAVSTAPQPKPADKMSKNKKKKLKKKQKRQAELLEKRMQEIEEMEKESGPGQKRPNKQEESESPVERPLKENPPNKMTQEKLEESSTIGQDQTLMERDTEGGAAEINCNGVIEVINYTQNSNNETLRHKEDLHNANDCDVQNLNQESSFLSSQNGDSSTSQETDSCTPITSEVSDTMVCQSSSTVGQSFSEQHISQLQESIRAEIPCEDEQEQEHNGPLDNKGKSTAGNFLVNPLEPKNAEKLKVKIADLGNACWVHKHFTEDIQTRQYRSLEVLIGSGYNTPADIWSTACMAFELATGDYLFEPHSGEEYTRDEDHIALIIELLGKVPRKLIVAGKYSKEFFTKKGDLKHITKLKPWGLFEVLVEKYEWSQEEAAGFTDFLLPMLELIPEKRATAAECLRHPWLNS

[15] = biological target: Dual specificity protein kinase CLK1 (Homo sapiens, UniProt P49759); assay: Inhibition of recombinant human Clk1 expressed in Escherichia coli at 2 uM by Z'-LYTE assay
Dual specificity protein kinase CLK1, sequence (P49759 whole entry): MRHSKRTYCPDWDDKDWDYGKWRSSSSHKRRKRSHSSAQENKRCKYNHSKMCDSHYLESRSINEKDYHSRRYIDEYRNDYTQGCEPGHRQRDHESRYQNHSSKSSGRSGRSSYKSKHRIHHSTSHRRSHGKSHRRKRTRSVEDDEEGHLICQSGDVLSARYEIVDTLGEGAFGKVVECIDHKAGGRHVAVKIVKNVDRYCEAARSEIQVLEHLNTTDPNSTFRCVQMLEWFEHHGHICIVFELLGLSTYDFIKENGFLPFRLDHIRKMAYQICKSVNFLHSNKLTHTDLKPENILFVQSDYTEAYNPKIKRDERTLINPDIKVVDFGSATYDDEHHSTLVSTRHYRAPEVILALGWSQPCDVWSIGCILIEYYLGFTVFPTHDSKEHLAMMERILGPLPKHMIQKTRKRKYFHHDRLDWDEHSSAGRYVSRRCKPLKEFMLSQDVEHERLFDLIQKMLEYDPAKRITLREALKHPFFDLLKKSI

[16] = biological target: Homeodomain-interacting protein kinase 1 (Homo sapiens) (UniProt Q86Z02); assay: Inhibition of recombinant human HIPK1 expressed in Baculovirus expression system at 2 uM by Z'-LYTE assay
[17] = biological target: T4, Dual specificity tyrosine-phosphorylation-regulated kinase 2 (Homo sapiens, UniProt Q92630); assay: Inhibition of recombinant human Dyrk2 (unknown origin) at 2 uM by Lantha-screen assay
T4 sequence (Q92630 whole entry): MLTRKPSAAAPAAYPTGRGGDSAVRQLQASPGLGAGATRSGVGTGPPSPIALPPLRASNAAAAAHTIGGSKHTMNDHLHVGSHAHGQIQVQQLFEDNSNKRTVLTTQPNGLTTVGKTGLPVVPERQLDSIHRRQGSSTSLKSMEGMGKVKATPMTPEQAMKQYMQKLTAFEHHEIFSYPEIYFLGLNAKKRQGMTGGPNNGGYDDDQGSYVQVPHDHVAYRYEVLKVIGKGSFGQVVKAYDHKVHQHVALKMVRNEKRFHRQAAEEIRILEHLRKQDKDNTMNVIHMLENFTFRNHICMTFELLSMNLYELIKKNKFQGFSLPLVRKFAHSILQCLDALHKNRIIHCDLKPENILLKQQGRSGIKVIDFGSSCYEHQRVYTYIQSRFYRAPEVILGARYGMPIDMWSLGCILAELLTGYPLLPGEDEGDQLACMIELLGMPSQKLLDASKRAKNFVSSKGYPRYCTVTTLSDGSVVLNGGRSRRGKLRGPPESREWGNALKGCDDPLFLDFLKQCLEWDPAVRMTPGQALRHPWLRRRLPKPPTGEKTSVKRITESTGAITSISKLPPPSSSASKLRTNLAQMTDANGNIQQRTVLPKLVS

[18] = biological target: Cyclin-dependent kinase 5/CDK5 activator 1 (Homo sapiens) (UniProt Q00535+Q15078); assay: Inhibition of recombinant human CDK5/p25 expressed in baculovirus expression system at 2 uM by Z'-LYTE assay
Cyclin-dependent kinase 5/CDK5 activator 1 (Homo sapiens), sequence (Q00535 whole entry): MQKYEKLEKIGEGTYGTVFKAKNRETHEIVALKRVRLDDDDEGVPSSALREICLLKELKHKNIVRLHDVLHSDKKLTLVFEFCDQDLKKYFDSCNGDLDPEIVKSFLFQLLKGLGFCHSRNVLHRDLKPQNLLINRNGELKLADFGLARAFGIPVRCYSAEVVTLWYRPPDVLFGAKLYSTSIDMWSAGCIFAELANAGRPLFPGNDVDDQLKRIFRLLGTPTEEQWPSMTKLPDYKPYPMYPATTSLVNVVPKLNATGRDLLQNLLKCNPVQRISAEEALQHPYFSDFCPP
Cyclin-dependent kinase 5/CDK5 activator 1 (Homo sapiens), sequence (Q15078 99-307 partner limits assumed): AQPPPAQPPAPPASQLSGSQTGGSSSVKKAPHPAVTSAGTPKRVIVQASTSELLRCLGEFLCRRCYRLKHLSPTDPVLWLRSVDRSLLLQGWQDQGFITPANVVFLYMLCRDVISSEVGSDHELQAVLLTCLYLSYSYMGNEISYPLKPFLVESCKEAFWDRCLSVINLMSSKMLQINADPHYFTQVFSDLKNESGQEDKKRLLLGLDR

[19] = biological target: T5, Serine/threonine-protein kinase 17A (Homo sapiens) (UniProt Q9UEE5); assay: Inhibition of recombinant human STK17A expressed in Baculovirus expression system at 2 uM by Lantha-Screen assay
T5 sequence (whole entry): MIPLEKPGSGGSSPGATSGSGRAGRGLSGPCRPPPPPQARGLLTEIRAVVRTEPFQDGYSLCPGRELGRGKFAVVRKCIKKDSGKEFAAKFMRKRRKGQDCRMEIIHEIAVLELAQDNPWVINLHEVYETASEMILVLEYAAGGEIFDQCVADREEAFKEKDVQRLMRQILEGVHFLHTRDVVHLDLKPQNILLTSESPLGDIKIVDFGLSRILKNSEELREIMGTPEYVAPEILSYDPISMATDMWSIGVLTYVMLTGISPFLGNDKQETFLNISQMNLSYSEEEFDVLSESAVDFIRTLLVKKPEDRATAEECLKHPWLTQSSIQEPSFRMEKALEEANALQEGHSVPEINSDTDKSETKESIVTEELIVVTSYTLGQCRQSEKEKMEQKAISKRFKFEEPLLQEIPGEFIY

[20] = biological target: T1, Dual specificity tyrosine-phosphorylation-regulated kinase 1A; assay: Inhibition of recombinant full length human Dyrk1A expressed in Baculovirus expression system using KKISGRLSPIMTEQ as substrate in presence of ATP
HeLa [21] = assay: Cytotoxicity against human HeLa cells assessed as cell viability at 10 uM by XTT assay; format: functional; conditions: read-out: Activity
[22] = biological target: BDNF/NT-3 growth factors receptor (Homo sapiens) (UniProt Q16620); assay: Inhibition of recombinant human TRKB expressed in Baculovirus expression system at 2 uM by Z'-LYTE assay
BDNF/NT-3 growth factors receptor (Homo sapiens), sequence (Q16620 32-822 limits assumed): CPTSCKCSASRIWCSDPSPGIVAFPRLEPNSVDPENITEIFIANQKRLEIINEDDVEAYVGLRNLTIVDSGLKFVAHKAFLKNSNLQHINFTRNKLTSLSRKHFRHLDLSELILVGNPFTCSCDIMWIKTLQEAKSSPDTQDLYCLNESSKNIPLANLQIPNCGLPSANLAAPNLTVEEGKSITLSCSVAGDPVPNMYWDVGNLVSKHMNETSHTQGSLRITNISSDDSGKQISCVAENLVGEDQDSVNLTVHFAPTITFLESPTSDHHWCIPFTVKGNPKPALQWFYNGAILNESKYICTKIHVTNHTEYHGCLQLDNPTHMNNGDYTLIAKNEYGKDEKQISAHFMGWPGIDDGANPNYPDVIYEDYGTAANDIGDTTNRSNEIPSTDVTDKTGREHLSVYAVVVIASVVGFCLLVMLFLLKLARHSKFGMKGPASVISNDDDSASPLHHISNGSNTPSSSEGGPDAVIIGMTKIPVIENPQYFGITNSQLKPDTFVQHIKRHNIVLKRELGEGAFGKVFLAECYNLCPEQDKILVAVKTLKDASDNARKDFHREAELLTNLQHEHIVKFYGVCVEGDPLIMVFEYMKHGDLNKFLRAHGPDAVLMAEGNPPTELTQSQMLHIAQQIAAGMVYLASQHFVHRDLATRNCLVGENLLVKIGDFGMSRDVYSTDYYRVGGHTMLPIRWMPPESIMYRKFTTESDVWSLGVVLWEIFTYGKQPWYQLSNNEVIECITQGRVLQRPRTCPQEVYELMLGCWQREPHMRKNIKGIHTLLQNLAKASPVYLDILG

HeLa [23] = assay: Cytotoxicity against human HeLa cells after 72 hrs by CellTiter-Blue assay; format: functional, cell-based
[24] = Half life in Sprague-Dawley rat liver microsomes at 0.5 uM by LC-MS/MS analysis; format: ADME, microsome
HeLa [25] = assay: Cytotoxicity against human HeLa cells after 5 days by MTT assay; format: functional, cell-based; conditions: 120 h

Dual specificity tyrosine-phosphorylation-regulated kinase 1B, sequence (Q9Y463 whole entry): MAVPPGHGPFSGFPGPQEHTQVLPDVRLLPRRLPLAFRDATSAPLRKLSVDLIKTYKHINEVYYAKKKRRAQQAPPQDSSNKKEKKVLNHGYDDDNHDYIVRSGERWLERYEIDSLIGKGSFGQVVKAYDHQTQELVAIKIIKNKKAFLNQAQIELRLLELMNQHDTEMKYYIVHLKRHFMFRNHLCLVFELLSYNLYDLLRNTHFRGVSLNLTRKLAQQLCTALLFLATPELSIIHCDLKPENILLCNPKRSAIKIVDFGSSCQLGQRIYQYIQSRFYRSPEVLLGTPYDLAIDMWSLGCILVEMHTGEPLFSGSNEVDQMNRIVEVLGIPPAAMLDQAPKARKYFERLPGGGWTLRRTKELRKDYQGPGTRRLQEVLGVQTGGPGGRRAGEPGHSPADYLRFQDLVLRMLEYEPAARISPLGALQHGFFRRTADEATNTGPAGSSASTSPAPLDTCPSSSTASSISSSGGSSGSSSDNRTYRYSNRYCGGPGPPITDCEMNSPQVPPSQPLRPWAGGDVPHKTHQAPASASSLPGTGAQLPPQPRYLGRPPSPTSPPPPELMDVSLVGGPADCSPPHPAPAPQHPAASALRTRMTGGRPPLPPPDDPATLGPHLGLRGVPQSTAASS

In the case of O=C(Cc1ccccc1)Nc1cncc(-c2cc(-c3cccnc3)cs2)c1, the IC50 [1] is reported as 326 nM.

With Nc1ccc(-c2cc(-c3cccnc3)cs2)cn1 the IC50 [1] was 251 nM.

In the case of O=C(Cc1ccc(F)cc1)Nc1cncc(-c2cc(-c3cccnc3)cs2)c1, the inhibition [2] is reported as 19%, the IC50 [3] is reported as 14.3 nM and the viability at 1 µM (HeLa [4]) is reported as 99%. For the same compound, the inhibition [5] was 95%, the IC50 [6] was 79 nM and the inhibition [7] was 87%. For the same compound, the inhibition [8] was 4%, the inhibition [9] was 9.8% and the IC50 [10] was 36 nM. The half-life at 0.3 µM [11] was 118 min, the viability at 3 µM (HeLa [12]) was 97% and the inhibition [13] was 8%. The inhibition [14] was 2%, the inhibition at 2 µM [15] was 40% and the IC50 [1] was 383 nM. The inhibition [16] was 0%, the inhibition at 2 µM [17] was 40% and the inhibition [18] was 0%. For the same compound, the inhibition [19] was 60%, the IC50 [20] was 14.3 nM and the viability at 10 µM (HeLa [21]) was 88%. The inhibition [22] was 10%.

Work on Oc1ccc(-c2nc3ccc4[nH]ncc4c3c3c2CCCC3)c(F)c1 yielded an IC50 (HeLa [23]) of 4.8 µM.

For CN[C@@H]1C[C@H]2O[C@@](C)([C@@H]1OC)n1c3ccccc3c3c4c(c5c6ccccc6n2c5c31)C(=O)NC4 [STAUROSPORINE], the viability at 1 µM (HeLa [4]) was 33%.

For C[C@]12CC[C@H]3[C@@H](CCC4=CC(=O)CC[C@@]43C)[C@@H]1CC[C@@H]2O [TESTOSTERONE], the half-life at 0.3 µM [11] was 8.5 min.

Compound c1cncc(-c2cc(-c3cncs3)cs2)c1 has a half-life at 0.5 µM [24] of 27 min.

With O=C(Nc1cncc(-c2cc(-c3cccnc3)cs2)c1)c1c(F)cc(F)cc1F the half-life at 0.3 µM [11] was 123 min and the IC50 [1] was 298 nM.

For COc1ccc2c(c1)[nH]c1c(C)nccc12 [HARMINE], the IC50 (HeLa [25]) was 8 µM.

For Nc1cncc(-c2cc(-c3cccnc3)cs2)c1, the IC50 [1] was 154 nM.

Nc1cncc(-c2csc(-c3cccnc3)c2)c1 showed an IC50 [1] of 130 nM.
